Assay results: ChEMBL document CHEMBL1122702, “Radiohalogen-labeled imaging agents. 3. Compounds for measurement of brain blood flow by emission tomography” (J Med Chem, 1984)

Experiments:
Type in all cases: ADME, organism-based
[1] = organism: Rattus norvegicus; assay: The uptake of the 131 I-labeled compound at 30 min was evaluated in rat heart as Percent of injected dose in the total organ; conditions: in vivo, 0.5 h
Procedure, shortened: (§1)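 Male Sprague-Dawley rats (200–300 g, free access to food and water), lightly ether-anesthetized and restrained, received a 0.2 mL saline tail-vein bolus of 10–20 μCi 131I-labeled compound. They were decapitated at the stated time, and organs were excised, weighed and gamma-counted. Percent injected dose was determined against a calibrated external standard made by serial dilution of the injectate. n = 1–4 rats.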

[2] = organism: Rattus norvegicus; assay: Ratio of distribution of the [131I]-labeled compound at 5 min in rat lung over uptake in blood; conditions: other tissue
Procedure, shortened: (§2)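 Male Sprague-Dawley rats (200–300 g, fed ad libitum), ether-anesthetized, got a tail-vein bolus of 0.2 mL saline containing 10–20 μCi 131I compound and were decapitated at the stated time. Organs were weighed and gamma-counted against a serially diluted external standard. Organ/blood ratio was calculated from % dose per gram of organ. Animal numbers per time point were 1–4.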

[3] = organism: Rattus norvegicus; assay: Ratio of distribution of the [131I]-labeled compound at 5 min in rat heart over uptake in blood; conditions: other tissue; procedure, shortened: as §2
[4] = organism: Rattus norvegicus; assay: The uptake of the 131 I-labeled compound at 5 min was evaluated in rat liver as Percent of injected dose per gram in the organ; conditions: in vivo; procedure, shortened: as §1
[5] = organism: Rattus norvegicus; assay: Ratio of distribution of the [131I]-labeled compound at 5 min in rat liver over uptake in blood; conditions: other tissue; procedure, shortened: as §2
[6] = organism: Rattus norvegicus; assay: The uptake of the 131 I-labeled compound at 30 min was evaluated in rat kidney as Percent of injected dose in the total organ; conditions: in vivo, 0.5 h; procedure, shortened: as §1
[7] = organism: Rattus norvegicus; assay: The uptake of the 131 I-labeled compound at 30 min was evaluated in rat lung as Percent of injected dose per gram in the organ; conditions: in vivo, 0.5 h; procedure, shortened: as §1
[8] = organism: Rattus norvegicus; assay: The uptake of the 131 I-labeled compound at 30 min was evaluated in rat brain as Percent of injected dose in the total organ; conditions: in vivo, 0.5 h; procedure, shortened: as §1
[9] = organism: Rattus norvegicus; assay: The uptake of the 131 I-labeled compound at 30 min was evaluated in rat liver as Percent of injected dose in the total organ; conditions: in vivo, 0.5 h; procedure, shortened: as §1
[10] = organism: Rattus norvegicus; assay: Ratio of distribution of the [131I]-labeled compound at 30 min in rat kidney over uptake in blood; conditions: other tissue, 0.5 h; procedure, shortened: as §2
[11] = organism: Rattus norvegicus; assay: The uptake of the 131 I-labeled compound at 5 min was evaluated in rat heart as Percent of injected dose in the total organ; conditions: in vivo; procedure, shortened: as §1
[12] = organism: Rattus norvegicus; assay: Ratio of distribution of the [131I]-labeled compound at 30 min in rat brain over uptake in blood; conditions: 0.5 h; procedure, shortened: as §2
[13] = organism: Rattus norvegicus; assay: The uptake of the 131 I-labeled compound at 5 min was evaluated in rat kidney as Percent of injected dose per gram in the organ; conditions: in vivo; procedure, shortened: as §1
[14] = organism: Rattus norvegicus; assay: Ratio of distribution of the [131I]-labeled compound at 30 min in rat heart over uptake in blood; conditions: other tissue, 0.5 h; procedure, shortened: as §2
[15] = organism: Rattus norvegicus; assay: The uptake of the 131 I-labeled compound at 30 min was evaluated in rat liver as Percent of injected dose per gram in the organ; conditions: in vivo, 0.5 h; procedure, shortened: as §1
[16] = organism: Rattus norvegicus; assay: The uptake of the 131 I-labeled compound at 5 min was evaluated in rat blood as Percent of injected dose per gram in the organ; conditions: in vivo; procedure, shortened: as §1
[17] = organism: Rattus norvegicus; assay: The uptake of the 131 I-labeled compound at 30 min was evaluated in rat brain as Percent of injected dose per gram in the organ; conditions: in vivo, 0.5 h; procedure, shortened: as §1
[18] = organism: Rattus norvegicus; assay: The uptake of the 131 I-labeled compound at 5 min was evaluated in rat heart as Percent of injected dose per gram in the organ; conditions: in vivo; procedure, shortened: as §1
[19] = organism: Rattus norvegicus; assay: The uptake of the 131 I-labeled compound at 5 min was evaluated in rat brain as Percent of injected dose in the total organ; conditions: in vivo; procedure, shortened: as §1
[20] = organism: Rattus norvegicus; assay: Ratio of distribution of the [131I]-labeled compound at 30 min in rat liver over uptake in blood; conditions: other tissue, 0.5 h; procedure, shortened: as §2
[21] = organism: Rattus norvegicus; assay: The uptake of the 131 I-labeled compound at 30 min was evaluated in rat heart as Percent of injected dose per gram in the organ; conditions: in vivo, 0.5 h; procedure, shortened: as §1
[22] = organism: Rattus norvegicus; assay: Ratio of distribution of the [131I]-labeled compound at 30 min in rat lung over uptake in blood; conditions: other tissue, 0.5 h; procedure, shortened: as §2
[23] = organism: Rattus norvegicus; assay: Ratio of distribution of the [131I]-labeled compound at 5 min in rat kidney over uptake in blood; conditions: other tissue; procedure, shortened: as §2
[24] = organism: Rattus norvegicus; assay: The uptake of the 131 I-labeled compound at 30 min was evaluated in rat blood as Percent of injected dose per gram in the organ; conditions: in vivo, 0.5 h; procedure, shortened: as §1
[25] = organism: Rattus norvegicus; assay: Ratio of distribution of the [131I]-labeled compound at 5 min in rat brain over uptake in blood; procedure, shortened: as §2
[26] = organism: Rattus norvegicus; assay: The uptake of the 131 I-labeled compound at 5 min was evaluated in rat kidney as Percent of injected dose in the total organ; conditions: in vivo; procedure, shortened: as §1
[27] = organism: Rattus norvegicus; assay: The uptake of the 131 I-labeled compound at 5 min was evaluated in rat lung as Percent of injected dose per gram in the organ; conditions: in vivo; procedure, shortened: as §1
[28] = organism: Rattus norvegicus; assay: The uptake of the 131 I-labeled compound at 5 min was evaluated in rat brain as Percent of injected dose per gram in the organ; conditions: in vivo; procedure, shortened: as §1
[29] = organism: Rattus norvegicus; assay: The uptake of the 131 I-labeled compound at 5 min was evaluated in rat liver as Percent of injected dose in the total organ; conditions: in vivo; procedure, shortened: as §1
[30] = organism: Rattus norvegicus; assay: The uptake of the 131 I-labeled compound at 30 min was evaluated in rat kidney as Percent of injected dose per gram in the organ; conditions: in vivo, 0.5 h; procedure, shortened: as §1
[31] = organism: Rattus norvegicus; assay: The distribution of the 131 I-labeled compound at 5 min was evaluated in rat kidney as Percent of injected dose per gram in the organ; conditions: in vivo; procedure, shortened: as §1
[32] = organism: Rattus norvegicus; assay: The distribution of the 131 I-labeled compound at 30 min was evaluated in rat brain as Percent of injected dose per gram in the organ; conditions: in vivo, 0.5 h; procedure, shortened: as §1
[33] = organism: Rattus norvegicus; assay: The distribution of the 131 I-labeled compound at 30 min was evaluated in rat heart as Percent of injected dose in the total organ; conditions: in vivo, 0.5 h; procedure, shortened: as §1
[34] = organism: Rattus norvegicus; assay: The distribution of the 131 I-labeled compound at 5 min was evaluated in rat lung as Percent of injected dose per gram in the organ; conditions: in vivo; procedure, shortened: as §1
[35] = organism: Rattus norvegicus; assay: The distribution of the 131 I-labeled compound at 5 min was evaluated in rat brain as Percent of injected dose in the total organ; conditions: in vivo; procedure, shortened: as §1
[36] = organism: Rattus norvegicus; assay: The distribution of the 131 I-labeled compound at 30 min was evaluated in rat liver as Percent of injected dose in the total organ; conditions: in vivo, 0.5 h; procedure, shortened: as §1
[37] = organism: Rattus norvegicus; assay: The distribution of the 131 I-labeled compound at 30 min was evaluated in rat kidney as Percent of injected dose per gram in the organ; conditions: in vivo, 0.5 h; procedure, shortened: as §1
[38] = organism: Rattus norvegicus; assay: The distribution of the 131 I-labeled compound at 30 min was evaluated in rat kidney as Percent of injected dose in the total organ; conditions: in vivo, 0.5 h; procedure, shortened: as §1
[39] = organism: Rattus norvegicus; assay: The distribution of the 131 I-labeled compound at 30 min was evaluated in rat brain as Percent of injected dose in the total organ; conditions: in vivo, 0.5 h; procedure, shortened: as §1
[40] = organism: Rattus norvegicus; assay: The distribution of the 131 I-labeled compound at 30 min was evaluated in rat blood as Percent of injected dose per gram in the organ; conditions: in vivo, 0.5 h; procedure, shortened: as §1
[41] = organism: Rattus norvegicus; assay: The distribution of the 131 I-labeled compound at 30 min was evaluated in rat liver as Percent of injected dose per gram in the organ; conditions: in vivo, 0.5 h; procedure, shortened: as §1
[42] = organism: Rattus norvegicus; assay: The distribution of the 131 I-labeled compound at 5 min was evaluated in rat liver as Percent of injected dose per gram in the organ; conditions: in vivo; procedure, shortened: as §1
[43] = organism: Rattus norvegicus; assay: The distribution of the 131 I-labeled compound at 5 min was evaluated in rat brain as Percent of injected dose per gram in the organ; conditions: in vivo; procedure, shortened: as §1
[44] = organism: Rattus norvegicus; assay: The distribution of the 131 I-labeled compound at 5 min was evaluated in rat heart as Percent of injected dose in the total organ; conditions: in vivo; procedure, shortened: as §1
[45] = organism: Rattus norvegicus; assay: The distribution of the 131 I-labeled compound at 5 min was evaluated in rat kidney as Percent of injected dose in the total organ; conditions: in vivo; procedure, shortened: as §1
[46] = organism: Rattus norvegicus; assay: The distribution of the 131 I-labeled compound at 5 min was evaluated in rat heart as Percent of injected dose per gram in the organ; conditions: in vivo; procedure, shortened: as §1
[47] = organism: Rattus norvegicus; assay: The distribution of the 131 I-labeled compound at 5 min was evaluated in rat blood as Percent of injected dose per gram in the organ; conditions: in vivo; procedure, shortened: as §1
[48] = organism: Rattus norvegicus; assay: The distribution of the 131 I-labeled compound at 30 min was evaluated in rat lung as Percent of injected dose per gram in the organ; conditions: in vivo, 0.5 h; procedure, shortened: as §1
[49] = organism: Rattus norvegicus; assay: The distribution of the 131 I-labeled compound at 30 min was evaluated in rat heart as Percent of injected dose per gram in the organ; conditions: in vivo, 0.5 h; procedure, shortened: as §1
[50] = organism: Rattus norvegicus; assay: The distribution of the 131 I-labeled compound at 5 min was evaluated in rat liver as Percent of injected dose in the total organ; conditions: in vivo; procedure, shortened: as §1

SMILES | Ratio [2] | Ratio [3] | Ratio [5] | Ratio [10] | Ratio [12] | Ratio [14] | Ratio [20] | Ratio [22] | Ratio [23] | Ratio [25] | Dose [31] | Dose [32] | Dose [33] | Dose [34] | Dose [35] | Dose [36] | Dose [37] | Dose [38] | Dose [39] | Dose [40] | further results
CCCCCCCCCCCCNC(C)Cc1cc(OC)c(I)cc1OC (stereo not given) | 13 | 1.2 | 2.5 | 1.4 | 0.14 | 1.2 | 3.3 | 8.1 | 1.2 | 0.1 |  |  |  |  |  |  |  |  |  |  | Dose [1]: 0.27%; Dose [4]: 1.2%; Dose [6]: 0.69%; Dose [7]: 1.3%; Dose [8]: 0.046%; Dose [9]: 7.9%; Dose [11]: 1%; Dose [13]: 0.58%; Dose [15]: 0.53%; Dose [16]: 0.48%; Dose [17]: 0.022%; Dose [18]: 0.6%; Dose [19]: 0.084%; Dose [21]: 0.19%; Dose [24]: 0.16%; Dose [26]: 1.8%; Dose [27]: 6.1%; Dose [28]: 0.047%; Dose [29]: 17%; Dose [30]: 0.22%
COc1cc(CC(C)NCC#N)c(OC)cc1I (stereo not given) | 24 | 4.7 | 4.8 | 9.2 | 2.4 | 3 | 9.2 | 15 | 15 | 3 | 1.5% | 0.31% | 0.3% | 2.6% | 0.61% | 9.5% | 1.2% | 2.2% | 0.61% | 0.13% | Dose [41]: 1.2%; Dose [42]: 0.53%; Dose [43]: 0.3%; Dose [44]: 0.69%; Dose [45]: 4.8%; Dose [46]: 0.52%; Dose [47]: 0.11%; Dose [48]: 1.9%; Dose [49]: 0.39%; Dose [50]: 8.4%
COc1cc(CC(C)NCC2CC2)c(OC)cc1I (stereo not given) | 65 | 7.6 | 4.5 | 8.6 | 2.1 | 3.3 | 11 | 26 | 9.2 | 2.8 | 1.1% | 0.19% | 0.23% | 7.8% | 0.62% | 8.9% | 0.77% | 1.7% | 0.35% | 0.09% | Dose [41]: 0.97%; Dose [42]: 0.55%; Dose [43]: 0.33%; Dose [44]: 0.71%; Dose [45]: 2%; Dose [46]: 0.91%; Dose [47]: 0.12%; Dose [48]: 2.4%; Dose [49]: 0.3%; Dose [50]: 3.9%
